Results reported in ChEMBL document CHEMBL4130494, “Crassiflorone derivatives that inhibit Trypanosoma brucei glyceraldehyde-3-phosphate dehydrogenase (TbGAPDH) and Trypanosoma cruzi trypanothione reductase (TcTR) and display trypanocidal activity” (Eur J Med Chem, 2017).
Values after ≈ are worked out from the molar mass of the structure shown. Active and inactive are the calls of the source. No cut-off for these calls is given here.

System: Trypanosoma brucei
Test: Inhibition of Trypanosoma brucei glyceraldehyde-3-phosphate dehydrogenase at 10 uM using GAP as substrate in presence of NAD+ by spectrophotometric method relative to control
Conditions: not given
Summary of the method: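 Recombinant TbGAPDH (200–300 μg protein) in 10 mM triethanolamine, 1.7 mM NaHCO3, 100 mM KCl, 5 mM MgSO4, 1 mM EDTA, pH 7.6, 25 °C, with 400 μM NAD+, 500 μM KH2PO4, 300 μM GAP; NAD+ reduction followed at 340 nm; inhibitors from DMSO stocks; triplicate; reported as percentage activity.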

Compound	inhibition
O=C1C=C(Oc2ccccc2)C(=O)c2ccccc21	Active

Target: Trypanothione reductase (Trypanosoma cruzi) (UniProt P28593)
Test: Inhibition of Trypanosoma cruzi trypanothione reductase assessed as reduction in NADPH consumption at 10 uM using 100 uM trypanothione disulfide as substrate by spectrophotometric method
Conditions: not given
Summary of the method: (§1)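 Recombinant TcTR (5–10 mU) at 25 °C in 40 mM HEPES, 1 mM EDTA, pH 7.5, 100 μM NADPH, 5% DMSO; started with trypanothione disulfide; NADPH consumption read at 340 nm; percentage inhibition calculated.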

Sequence of Trypanothione reductase (Trypanosoma cruzi) (P28593 whole entry, looked up): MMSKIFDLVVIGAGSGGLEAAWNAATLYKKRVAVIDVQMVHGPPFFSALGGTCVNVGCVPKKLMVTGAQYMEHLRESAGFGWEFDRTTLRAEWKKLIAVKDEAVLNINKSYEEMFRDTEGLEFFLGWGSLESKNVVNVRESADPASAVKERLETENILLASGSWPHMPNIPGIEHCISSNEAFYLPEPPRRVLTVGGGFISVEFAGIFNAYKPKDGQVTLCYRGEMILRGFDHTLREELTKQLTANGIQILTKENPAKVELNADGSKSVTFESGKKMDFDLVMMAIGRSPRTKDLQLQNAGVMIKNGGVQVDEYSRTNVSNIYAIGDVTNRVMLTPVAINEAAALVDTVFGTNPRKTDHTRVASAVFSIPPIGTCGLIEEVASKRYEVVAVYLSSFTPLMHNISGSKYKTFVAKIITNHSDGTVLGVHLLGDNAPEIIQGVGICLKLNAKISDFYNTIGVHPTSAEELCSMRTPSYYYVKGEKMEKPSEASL

Compound	inhibition [%]
O=C1C=C(Oc2ccccc2)C(=O)c2ccccc21	29

Target: Trypanothione reductase (Trypanosoma cruzi) (UniProt P28593)
Test: Inhibition of Trypanosoma cruzi trypanothione reductase assessed as reduction in NADPH consumption at 10 uM using 40 uM trypanothione disulfide as substrate by spectrophotometric method
Conditions: not given
Summary of the method: as §1

Compound	inhibition [%]
O=C1C=C(Oc2ccccc2)C(=O)c2ccccc21	23

Target: Trypanothione reductase (Trypanosoma cruzi, UniProt P28593)
Test: Inhibition of Trypanosoma cruzi trypanothione reductase assessed as reduction in NADPH consumption using varying levels of trypanothione disulfide as substrate by Lineweaver-Burk plot analysis
Conditions: not given
Summary of the method: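 Recombinant T. cruzi TR (5-10 mU) at 25 °C in 40 mM HEPES, 1 mM EDTA, pH 7.5, with 100 μM NADPH and 5% DMSO. Reaction started with TS2 and NADPH consumption followed at 340 nm. TS2 varied at 20, 40, 60, 100 and 200 μM without inhibitor and at two fixed inhibitor concentrations. Inhibition type read from Lineweaver-Burk plots. Ki fitted from direct plot by non-linear least squares. Inhibitor assays run at least in duplicate.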

Sequence of Trypanothione reductase (P28593 whole entry): as the sequence (P28593 whole entry, looked up) above

Compound	Ki [µM]
c1cc2cc(-c3ccc(C4(N5CCCC5)CCCCC4)s3)ccc2[nH]1	4

Target: Trypanothione reductase (Trypanosoma cruzi) (UniProt P28593)
Test: Inhibition of Trypanosoma cruzi trypanothione reductase assessed as reduction in NADPH consumption at 5 uM using 100 uM trypanothione disulfide as substrate by spectrophotometric method relative to control
Conditions: not given
Summary of the method: as §1

Compound	inhibition [%]
O=C1c2ccccc2C(=O)c2c1oc1c2c(=O)oc2ccccc21	18

Target: Trypanothione reductase (Trypanosoma cruzi) (UniProt P28593)
Test: Inhibition of Trypanosoma cruzi trypanothione reductase assessed as reduction in NADPH consumption at 5 uM using 40 uM trypanothione disulfide as substrate by spectrophotometric method relative to control
Conditions: not given
Summary of the method: as §1

Compound	inhibition [%]
O=C1c2ccccc2C(=O)c2c1oc1c2c(=O)oc2ccccc21	19.1

Target: Trypanothione reductase (Trypanosoma cruzi) (UniProt P28593)
Test: Inhibition of Trypanosoma cruzi trypanothione reductase assessed as reduction in NADPH consumption at 2.5 uM using 100 uM trypanothione disulfide as substrate by spectrophotometric method relative to control
Conditions: not given
Summary of the method: as §1

Compound	inhibition [%]
O=C1c2cccc(O)c2C(=O)c2c1oc1c2c(=O)oc2ccccc21	11.6

Target: Trypanothione reductase (Trypanosoma cruzi) (UniProt P28593)
Test: Inhibition of Trypanosoma cruzi trypanothione reductase assessed as reduction in NADPH consumption at 2.5 uM using 40 uM trypanothione disulfide as substrate by spectrophotometric method relative to control
Conditions: not given
Summary of the method: as §1

Compound	inhibition [%]
O=C1c2cccc(O)c2C(=O)c2c1oc1c2c(=O)oc2ccccc21	42.9

Target: hERG (KCNH2) (Homo sapiens, UniProt Q12809)
Test: Inhibition of Tracer Red binding to human ERG expressed in membranes at 10 uM by fluorescence polarization assay relative to control
Conditions: membranes expressing human ERG, probe Tracer Red
Summary of the method: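 Fluorescence polarization displacement of a high-affinity red fluorescent tracer from hERG channel–containing membrane fraction.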

Sequence of hERG (KCNH2) (Q12809 whole entry): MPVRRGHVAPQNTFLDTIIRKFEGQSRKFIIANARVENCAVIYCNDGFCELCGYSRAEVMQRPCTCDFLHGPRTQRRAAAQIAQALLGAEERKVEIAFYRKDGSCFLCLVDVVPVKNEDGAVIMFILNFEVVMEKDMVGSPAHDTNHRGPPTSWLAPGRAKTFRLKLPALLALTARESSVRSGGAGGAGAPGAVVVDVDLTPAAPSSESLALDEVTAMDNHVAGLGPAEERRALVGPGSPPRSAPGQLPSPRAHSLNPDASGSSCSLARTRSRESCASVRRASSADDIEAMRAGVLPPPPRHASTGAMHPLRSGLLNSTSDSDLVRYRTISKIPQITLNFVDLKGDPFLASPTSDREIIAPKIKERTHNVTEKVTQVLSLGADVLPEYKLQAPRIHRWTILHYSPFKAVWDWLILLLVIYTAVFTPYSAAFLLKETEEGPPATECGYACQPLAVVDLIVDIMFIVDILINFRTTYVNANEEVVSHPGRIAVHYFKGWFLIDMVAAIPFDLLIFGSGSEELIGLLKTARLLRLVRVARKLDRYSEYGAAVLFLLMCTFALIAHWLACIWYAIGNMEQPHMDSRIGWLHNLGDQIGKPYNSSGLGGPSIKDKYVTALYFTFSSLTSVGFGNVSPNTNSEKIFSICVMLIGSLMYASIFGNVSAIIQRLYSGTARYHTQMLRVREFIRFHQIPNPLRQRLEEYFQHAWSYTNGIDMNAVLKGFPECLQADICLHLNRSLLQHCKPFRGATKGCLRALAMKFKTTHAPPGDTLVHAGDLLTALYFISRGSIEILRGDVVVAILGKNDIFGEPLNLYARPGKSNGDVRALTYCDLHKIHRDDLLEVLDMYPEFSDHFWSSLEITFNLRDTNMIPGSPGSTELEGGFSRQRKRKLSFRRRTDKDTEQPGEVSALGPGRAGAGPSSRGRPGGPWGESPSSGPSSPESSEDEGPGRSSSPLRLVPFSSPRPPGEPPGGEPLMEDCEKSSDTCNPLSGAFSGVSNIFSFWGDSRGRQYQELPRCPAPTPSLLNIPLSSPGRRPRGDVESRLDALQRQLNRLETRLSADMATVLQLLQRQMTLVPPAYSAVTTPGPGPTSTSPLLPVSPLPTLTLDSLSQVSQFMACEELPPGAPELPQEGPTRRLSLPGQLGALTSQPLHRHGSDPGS

Compound	inhibition at 10 µM [%]
O=C1c2ccccc2C(=O)c2c1oc1c2c(=O)oc2ccccc21	-20.3
O=C1c2cccc(O)c2C(=O)c2c1oc1c2c(=O)oc2ccccc21	19.5

Target: T1, CYP1A2 (Homo sapiens, UniProt P05177)
T1 sequence (P05177 whole entry): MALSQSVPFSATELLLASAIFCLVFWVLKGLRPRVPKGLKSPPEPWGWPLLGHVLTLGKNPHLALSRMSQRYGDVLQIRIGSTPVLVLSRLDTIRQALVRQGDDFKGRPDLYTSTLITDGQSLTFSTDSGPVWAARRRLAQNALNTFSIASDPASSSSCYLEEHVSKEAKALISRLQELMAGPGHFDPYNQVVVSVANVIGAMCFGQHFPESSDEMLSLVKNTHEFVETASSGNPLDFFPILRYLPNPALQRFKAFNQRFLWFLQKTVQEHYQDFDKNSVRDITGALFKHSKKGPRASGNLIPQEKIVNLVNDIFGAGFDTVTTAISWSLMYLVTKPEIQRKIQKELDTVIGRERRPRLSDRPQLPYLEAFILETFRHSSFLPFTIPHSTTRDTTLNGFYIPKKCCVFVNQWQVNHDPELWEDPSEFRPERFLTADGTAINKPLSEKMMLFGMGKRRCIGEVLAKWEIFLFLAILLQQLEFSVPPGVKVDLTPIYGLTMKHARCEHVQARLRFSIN
Test: Inhibition of human CYP1A2 at 10 uM by P450-Glo assay relative to control
Assay type: ADME
Conditions: not given
Summary of the method: (§2)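 P450-Glo luminescent platform: CYP action on each substrate generates light; decreased light taken as inhibition.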

Compound	inhibition at 10 µM [%]
O=C1c2ccccc2C(=O)c2c1oc1c2c(=O)oc2ccccc21	48.2
O=C1c2cccc(O)c2C(=O)c2c1oc1c2c(=O)oc2ccccc21	40.8

Target: CYP2C9 (Homo sapiens, UniProt P11712)
Test: Inhibition of human CYP2C9 at 10 uM by P450-Glo assay relative to control
Assay type: ADME
Conditions: not given
Summary of the method: as §2

Sequence of CYP2C9 (P11712 whole entry): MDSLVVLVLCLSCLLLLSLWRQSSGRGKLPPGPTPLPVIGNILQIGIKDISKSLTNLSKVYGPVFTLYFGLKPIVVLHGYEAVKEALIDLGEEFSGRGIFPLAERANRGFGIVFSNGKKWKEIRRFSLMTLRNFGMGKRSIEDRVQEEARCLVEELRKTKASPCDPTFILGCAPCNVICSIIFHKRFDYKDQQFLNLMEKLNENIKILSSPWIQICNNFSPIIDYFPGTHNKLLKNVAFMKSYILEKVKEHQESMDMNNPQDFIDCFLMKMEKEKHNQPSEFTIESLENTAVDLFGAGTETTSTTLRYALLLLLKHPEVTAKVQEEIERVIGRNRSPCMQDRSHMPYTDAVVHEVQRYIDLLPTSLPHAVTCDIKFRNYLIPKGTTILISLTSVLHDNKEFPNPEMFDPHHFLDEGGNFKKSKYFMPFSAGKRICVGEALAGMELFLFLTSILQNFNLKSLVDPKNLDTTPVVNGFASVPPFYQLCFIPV

Compound	inhibition at 10 µM [%]
O=C1c2ccccc2C(=O)c2c1oc1c2c(=O)oc2ccccc21	32.4
O=C1c2cccc(O)c2C(=O)c2c1oc1c2c(=O)oc2ccccc21	44.6

Target: CYP2C19 (Homo sapiens, UniProt P33261)
Test: Inhibition of human CYP2C19 at 10 uM by P450-Glo assay relative to control
Assay type: ADME
Conditions: not given
Summary of the method: as §2

Sequence of CYP2C19 (P33261 whole entry): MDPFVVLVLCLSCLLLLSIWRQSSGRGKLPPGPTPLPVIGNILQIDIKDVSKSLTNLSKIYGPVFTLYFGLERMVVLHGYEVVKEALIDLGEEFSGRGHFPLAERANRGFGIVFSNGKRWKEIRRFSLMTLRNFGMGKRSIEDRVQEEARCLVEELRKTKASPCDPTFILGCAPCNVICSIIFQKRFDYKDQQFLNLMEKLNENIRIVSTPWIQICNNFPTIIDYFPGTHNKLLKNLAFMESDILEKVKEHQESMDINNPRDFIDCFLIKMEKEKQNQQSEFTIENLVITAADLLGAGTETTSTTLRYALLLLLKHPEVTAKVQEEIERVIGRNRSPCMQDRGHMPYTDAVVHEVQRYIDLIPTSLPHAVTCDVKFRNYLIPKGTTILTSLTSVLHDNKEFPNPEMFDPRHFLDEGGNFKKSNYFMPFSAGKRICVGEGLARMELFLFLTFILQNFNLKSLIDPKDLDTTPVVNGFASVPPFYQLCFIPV

Compound	inhibition at 10 µM [%]
O=C1c2ccccc2C(=O)c2c1oc1c2c(=O)oc2ccccc21	46.1
O=C1c2cccc(O)c2C(=O)c2c1oc1c2c(=O)oc2ccccc21	83.8

Target: CYP2D6 (Homo sapiens, UniProt P10635)
Test: Inhibition of human CYP2D6 at 10 uM by P450-Glo assay relative to control
Assay type: ADME
Conditions: not given
Summary of the method: as §2

Sequence of CYP2D6 (P10635 whole entry): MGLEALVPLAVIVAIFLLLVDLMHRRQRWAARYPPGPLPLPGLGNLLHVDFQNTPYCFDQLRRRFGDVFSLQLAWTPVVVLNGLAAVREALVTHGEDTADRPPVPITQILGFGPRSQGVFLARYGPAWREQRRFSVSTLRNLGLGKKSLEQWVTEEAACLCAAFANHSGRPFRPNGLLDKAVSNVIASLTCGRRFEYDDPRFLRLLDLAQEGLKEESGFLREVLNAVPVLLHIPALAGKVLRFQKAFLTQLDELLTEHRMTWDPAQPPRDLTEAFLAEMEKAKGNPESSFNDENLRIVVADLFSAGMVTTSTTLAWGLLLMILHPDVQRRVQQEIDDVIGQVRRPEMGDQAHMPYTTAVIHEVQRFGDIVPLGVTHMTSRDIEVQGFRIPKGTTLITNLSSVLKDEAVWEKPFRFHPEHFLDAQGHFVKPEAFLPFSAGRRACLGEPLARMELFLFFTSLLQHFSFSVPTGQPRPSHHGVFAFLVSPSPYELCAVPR

Compound	inhibition at 10 µM [%]
O=C1c2ccccc2C(=O)c2c1oc1c2c(=O)oc2ccccc21	71
O=C1c2cccc(O)c2C(=O)c2c1oc1c2c(=O)oc2ccccc21	95.2

Target: CYP3A4 (Homo sapiens, UniProt P08684)
Test: Inhibition of human CYP3A4 at 10 uM by P450-Glo assay relative to control
Assay type: ADME
Conditions: not given
Summary of the method: as §2

Sequence of CYP3A4 (P08684 whole entry): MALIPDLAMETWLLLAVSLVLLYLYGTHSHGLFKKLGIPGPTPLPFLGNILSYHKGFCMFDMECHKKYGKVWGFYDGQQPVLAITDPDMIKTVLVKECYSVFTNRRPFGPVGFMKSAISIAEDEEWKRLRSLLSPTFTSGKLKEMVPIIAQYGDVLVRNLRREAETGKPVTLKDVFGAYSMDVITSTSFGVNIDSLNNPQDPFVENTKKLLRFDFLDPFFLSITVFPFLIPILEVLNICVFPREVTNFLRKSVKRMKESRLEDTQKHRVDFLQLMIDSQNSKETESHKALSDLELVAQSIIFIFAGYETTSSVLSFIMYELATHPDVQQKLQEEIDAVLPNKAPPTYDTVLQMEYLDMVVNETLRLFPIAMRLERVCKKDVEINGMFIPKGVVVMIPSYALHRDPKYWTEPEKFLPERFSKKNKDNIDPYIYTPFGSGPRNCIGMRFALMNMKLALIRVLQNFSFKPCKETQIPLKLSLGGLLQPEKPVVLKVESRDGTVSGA

Compound	inhibition at 10 µM [%]
O=C1c2ccccc2C(=O)c2c1oc1c2c(=O)oc2ccccc21	14.8
O=C1c2cccc(O)c2C(=O)c2c1oc1c2c(=O)oc2ccccc21	9.44

System: not listed separately
Test: Cytotoxicity against human A549 cells assessed as cell growth at 10 uM by CellTiter-Glo assay relative to control
Assay type: cell-based
Conditions: read-out: Activity
Summary of the method: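 A549 cells; cellular ATP measured by CellTiter-Glo luminescence as a proxy for cell number; paclitaxel 10 μM as positive control.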

Compound	viability at 10 µM [%]
O=C1c2ccccc2C(=O)c2c1oc1c2c(=O)oc2ccccc21	146
O=C1c2cccc(O)c2C(=O)c2c1oc1c2c(=O)oc2ccccc21	167

System: 786-0
Test: Cytotoxicity against human 786-O cells assessed as mitochondrial viability at 10 uM by CMXRos staining based high-content imaging analysis relative to control
Assay type: cell-based
Conditions: 786-0, 10 µM
Summary of the method: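 786-O cells kept in RPMI-1640 with 2 mM glutamine, 10% FCS, streptomycin and penicillin G; mitochondria of live cells stained with MitoTracker Red CMXRos and imaged by high-content imaging.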

Compound	Activity [%]
O=C1c2ccccc2C(=O)c2c1oc1c2c(=O)oc2ccccc21	89.15
O=C1c2cccc(O)c2C(=O)c2c1oc1c2c(=O)oc2ccccc21	85.82

Target: T2, Pteridine reductase 1 (Leishmania major) (UniProt Q01782)
T2 sequence (whole entry): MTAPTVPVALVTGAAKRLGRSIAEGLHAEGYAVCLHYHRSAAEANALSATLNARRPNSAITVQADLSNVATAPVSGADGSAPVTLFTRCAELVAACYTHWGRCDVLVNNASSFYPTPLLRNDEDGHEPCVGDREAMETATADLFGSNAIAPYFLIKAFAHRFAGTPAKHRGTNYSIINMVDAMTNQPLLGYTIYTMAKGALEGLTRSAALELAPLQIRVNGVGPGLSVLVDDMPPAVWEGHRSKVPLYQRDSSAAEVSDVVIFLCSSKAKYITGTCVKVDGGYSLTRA
Test: Inhibition of Leishmania major pteridine reductase 1 assessed as reduction in conversion of dihydrobiopterin to tetrahydrobiopterin at 25 uM up to 50 mins in presence of NADPH by cytochrome c reduction coupled photometric assay relative to control
Conditions: not given

Compound	inhibition [%]
O=C1c2ccccc2C(=O)c2c1oc1c2c(=O)oc2ccccc21	-0.4

Target: T2, Pteridine reductase 1 (Leishmania major)
Test: Inhibition of Leishmania major pteridine reductase 1 assessed as reduction in conversion of dihydrobiopterin to tetrahydrobiopterin at 10 uM up to 50 mins in presence of NADPH by cytochrome c reduction coupled photometric assay relative to control
Conditions: not given

Compound	inhibition [%]
O=C1c2cccc(O)c2C(=O)c2c1oc1c2c(=O)oc2ccccc21	-5.5

Target: T3, Pteridine reductase, putative (Trypanosoma brucei) (UniProt Q581W1)
T3 sequence (whole entry): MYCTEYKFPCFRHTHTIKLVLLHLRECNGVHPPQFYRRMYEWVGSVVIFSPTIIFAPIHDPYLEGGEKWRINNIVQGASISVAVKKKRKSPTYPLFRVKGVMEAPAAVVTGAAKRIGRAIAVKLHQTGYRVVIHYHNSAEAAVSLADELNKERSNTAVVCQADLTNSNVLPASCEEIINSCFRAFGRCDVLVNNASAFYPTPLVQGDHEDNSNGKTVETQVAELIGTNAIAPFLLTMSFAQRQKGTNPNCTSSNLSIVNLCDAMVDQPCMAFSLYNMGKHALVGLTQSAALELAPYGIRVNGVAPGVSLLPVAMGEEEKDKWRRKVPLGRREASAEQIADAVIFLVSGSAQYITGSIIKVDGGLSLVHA
Test: Inhibition of Trypanosoma brucei pteridine reductase 1 assessed as reduction in conversion of dihydrobiopterin to tetrahydrobiopterin at 25 uM up to 50 mins in presence of NADPH by cytochrome c reduction coupled photometric assay relative to control
Conditions: not given

Compound	inhibition [%]
O=C1c2ccccc2C(=O)c2c1oc1c2c(=O)oc2ccccc21	-6.44

System: not listed separately
Test: Solubility in PBS after overnight incubation by nephelometry
Assay type: physicochemical
Conditions: not given

Compound	solubility kinetic [µM]
O=C1c2ccccc2C(=O)c2c1oc1c2c(=O)oc2ccccc21	70 (≈ 22.1 µg/mL)
O=C1c2cccc(O)c2C(=O)c2c1oc1c2c(=O)oc2ccccc21	14 (≈ 4.65 µg/mL)

System: not listed separately
Test: Solubility in pH 7.4 Hanks simulated body fluid after overnight incubation by nephelometry
Assay type: physicochemical
Conditions: not given

Compound	solubility kinetic [µM]
O=C1c2ccccc2C(=O)c2c1oc1c2c(=O)oc2ccccc21	70 (≈ 22.1 µg/mL)
O=C1c2cccc(O)c2C(=O)c2c1oc1c2c(=O)oc2ccccc21	35 (≈ 11.6 µg/mL)
